Series [1] in a line: Cytotoxicity against human A549 cells assessed as decrease in cell viability after 72 hrs by MTT assay. The class given is toxicity, cell-based. Summed up: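 Human A549 lung adenocarcinoma cells; viability read as cellular MTT conversion to formazan in a non-radioactive cell proliferation kit. Cisplatin was the positive control. IC50 values are means ± SEM of three independent experiments.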

The test system of series [2] is Mycobacterium tuberculosis. Description: Antitubercular activity against Mycobacterium tuberculosis H37Rv after 5 days by microplate alamar blue assay. It counts as functional. As to conditions: for MIC: Mycobacterium tuberculosis, H37Rv, 120 h. Summed up:
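Middlebrook 7H9 broth; serial dilutions of 0.2–100 μg/mL made in the plate. Incubated at 37°C for 5 days, then 1:1 alamar blue/10% Tween 80 added and incubated 24 h. MIC is the lowest concentration that prevents the blue-to-pink change. Ethambutol and rifampicin were standards.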
For orientation: The colour change of resazurin is a common sign of viable cells or microbes.

Series [3] has as its target T1, Enoyl-[acyl-carrier-protein] reductase [NADH] (Mycobacterium tuberculosis, UniProt P9WGR1).
T1 sequence (P9WGR1 whole entry): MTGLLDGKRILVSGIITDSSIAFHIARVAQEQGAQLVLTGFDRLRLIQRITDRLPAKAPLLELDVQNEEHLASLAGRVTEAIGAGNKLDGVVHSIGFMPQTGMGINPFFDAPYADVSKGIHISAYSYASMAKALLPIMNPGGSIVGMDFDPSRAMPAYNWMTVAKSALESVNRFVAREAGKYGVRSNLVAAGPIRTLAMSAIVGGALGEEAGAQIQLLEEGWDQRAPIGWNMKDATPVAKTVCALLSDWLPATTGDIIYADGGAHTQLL
Description: Inhibition of His6-tagged recombinant Mycobacterium tuberculosis InhA expressed in protease-deficient Escherichia coli (BL21) using trans-2-dodecenoyl-coenzyme A as substrate assessed as NADH oxidation. A digest of the protocol: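 InhA-6xHis from E. coli BL21 (pHAT5/InhA), induced overnight with 1 mM IPTG at 20°C, purified on Ni-NTA and desalted. Assay at 25°C in 30 mM PIPES, 150 mM NaCl, pH 6.8, with 250 μM NADH, 50 μM DDCoA and 5% DMSO final. Compound screened at 50 μM. % inhibition taken from slopes with and without inhibitor. Triclosan was the reference.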

Converted amounts (≈) assume the structure as drawn.

Broadly, the IC50 is the concentration needed to halve the response being measured. The MIC is the smallest concentration in the dilution series that meets the test's criterion for growth inhibition. Higher therefore signals a less susceptible organism. With `C/C(CCC(=O)Nc1ccc(F)cc1)=N\NC(=O)c1ccc(-n2cccc2)cc1`, in series [1], the IC50 at 72 h came out at 438 µM. In series [2], the “-logMIC” value is on record as 5.5 and the MIC was 3.12 µg/mL (≈ 7.95 µM). Besides, in series [3], the IC50 stood at 7.69 µM.
Consider `C/C(CCC(=O)Nc1ccccc1Cl)=N\NC(=O)c1ccc(-n2cccc2)cc1`, for which, in series [2], the “-logMIC” value was 4.6 and the minimum inhibitory concentration (MIC) worked out at 25 µg/mL (≈ 61.1 µM).
On to `C/C(=N\NC(=O)c1ccc(-n2cccc2)cc1)C(=O)Nc1cccc(Br)c1`, for which, in series [2], the “-logMIC” value was determined as 4.9 and the MIC worked out at 12.5 µg/mL (≈ 29.4 µM).
The compound `CC[C@@H](CO)NCCN[C@@H](CC)CO` [ETHAMBUTOL] registered an MIC in series [2] of 0.5 µg/mL (≈ 2.45 µM).
Regarding `C/C(=N\NC(=O)c1ccc(-n2cccc2)cc1)C(=O)Nc1ccc(Br)cc1`, in series [1], the IC50 at 72 h was found to be 441 µM. Also, in series [2], the “-logMIC” value worked out at 5.5 and the MIC was 3.12 µg/mL (≈ 7.34 µM).
As to `C/C(CCC(=O)Nc1ccccc1)=N\NC(=O)c1ccc(-n2cccc2)cc1`, in series [2], the “-logMIC” value stood at 4.3 and the lowest concentration to inhibit growth (MIC) was 50 µg/mL (≈ 134 µM).
For the compound `C/C(CCC(=O)Nc1cccc(F)c1)=N\NC(=O)c1ccc(-n2cccc2)cc1`, in series [2], the “-logMIC” value is on record as 4.6 and the MIC was 12.5 µg/mL (≈ 31.9 µM).
The corresponding values for `C/C(=N\NC(=O)c1ccc(-n2cccc2)cc1)C(=O)Nc1c(Cl)cccc1Cl` are 4.6 and 25 µg/mL (≈ 60.2 µM).
In series [2], `C/C(CCC(=O)Nc1cccc(Cl)c1)=N\NC(=O)c1ccc(-n2cccc2)cc1` returned an MIC of 12.5 µg/mL (≈ 30.6 µM).
Turning to `C/C(CCC(=O)Nc1ccc(Br)cc1)=N\NC(=O)c1ccc(-n2cccc2)cc1`, in series [2], the “-logMIC” value worked out at 5.2 and it took 6.25 µg/mL (≈ 13.8 µM) to inhibit growth (MIC).
On the same counts, the results for `COc1cccc(NC(=O)/C(C)=N/NC(=O)c2ccc(-n3cccc3)cc2)c1` are 4.3 and 50 µg/mL (≈ 133 µM).
The corresponding values for `C/C(=N\NC(=O)c1ccc(-n2cccc2)cc1)C(=O)Nc1cc(Br)cc(Br)c1` are 4.9 and 12.5 µg/mL (≈ 24.8 µM).
The corresponding values for `COc1ccc(NC(=O)/C(C)=N/NC(=O)c2ccc(-n3cccc3)cc2)cc1` are 4.3 and 50 µg/mL (≈ 133 µM).
Consider `C/C(=N/NC(=O)c1ccc(-n2cccc2)cc1)C(N)=O`, for which, in series [2], the “-logMIC” value was determined as 4.3 and the MIC was found to be 50 µg/mL (≈ 185 µM).
The corresponding values for `C/C(=N\NC(=O)c1ccc(-n2c(C)ccc2C)cc1)C(=O)Nc1ccc(Br)cc1` are 5.2 and 6.25 µg/mL (≈ 13.8 µM).
For the compound `C/C(=N\NC(=O)c1ccc(-n2c(C)ccc2C)cc1)C(=O)Nc1c(Cl)cccc1Cl`, in series [2], the “-logMIC” value is reported as 4 and 100 µg/mL (≈ 226 µM) was the least that counted as inhibitory (MIC).
On the same counts, the results for `COc1ccccc1NC(=O)CC/C(C)=N/NC(=O)c1ccc(-n2cccc2)cc1` are 4 and 100 µg/mL (≈ 247 µM).
For `C/C(=N\NC(=O)c1ccc(-n2cccc2)cc1)C(=O)Nc1ccc(F)cc1`, in series [2], the “-logMIC” value stood at 5.2 and inhibition of growth (MIC) required 6.25 µg/mL (≈ 17.2 µM).
Turning to `C/C(=N\NC(=O)c1ccc(-n2cccc2)cc1)C(=O)Nc1ccccc1F`, in series [2], the “-logMIC” value is 4.3 and the MIC was 25 µg/mL (≈ 68.6 µM).
For the compound `C/C(CCC(=O)Nc1cccc(Br)c1)=N\NC(=O)c1ccc(-n2cccc2)cc1`, the “-logMIC” value in series [2] stood at 4.9.
For `C/C(=N\NC(=O)c1ccc(-n2cccc2)cc1)C(=O)Nc1cccc(F)c1`, in series [2], the “-logMIC” value came to 4.58 and the MIC is 12.5 µg/mL (≈ 34.3 µM).
The corresponding values for `C/C(CCC(=O)Nc1cc(Cl)cc(Cl)c1)=N\NC(=O)c1ccc(-n2cccc2)cc1` are 4.6 and 25 µg/mL (≈ 56.4 µM).
For `C/C(CCC(=O)Nc1ccc(Cl)cc1)=N\NC(=O)c1ccc(-n2cccc2)cc1`, in series [1], the IC50 at 72 h was found to be 406 µM. Also, in series [2], the “-logMIC” value came out at 5.5 and inhibition of growth (MIC) required 3.12 µg/mL (≈ 7.63 µM).
Turning to `C/C(=N\NC(=O)c1ccc(-n2cccc2)cc1)C(=O)Nc1cc(Cl)cc(Cl)c1`, in series [2], the “-logMIC” value is 4.9 and the MIC turned out to be 12.5 µg/mL (≈ 30.1 µM).
For the compound `NNC(=O)c1ccncc1` [ISONIAZID], the IC50 at 72 h in series [1] was over 450 µM.
As to `C/C(CCC(=O)Nc1ccccc1F)=N\NC(=O)c1ccc(-n2cccc2)cc1`, in series [2], the “-logMIC” value is 4.6 and the MIC stood at 25 µg/mL (≈ 63.7 µM).
Turning to `CO[C@H]1/C=C/O[C@@]2(C)Oc3c(C)c(O)c4c(O)c(c(/C=N/N5CCN(C)CC5)c(O)c4c3C2=O)NC(=O)/C(C)=C\C=C\[C@H](C)[C@H](O)[C@@H](C)[C@@H](O)[C@@H](C)[C@H](OC(C)=O)[C@@H]1C` [RIFAMPIN], in series [2], inhibition of growth (MIC) required 0.4 µg/mL (≈ 0.486 µM).
Take `COc1ccc(NC(=O)/C(C)=N/NC(=O)c2ccc(-n3c(C)ccc3C)cc2)cc1`: in series [2], the “-logMIC” value is 4.6 and the minimum inhibitory concentration (MIC) turned out to be 25 µg/mL (≈ 61.8 µM).

For the origin of these results see ChEMBL document CHEMBL3853305, “Synthesis, characterization and antitubercular activities of novel pyrrolyl hydrazones and their Cu-complexes” (Eur J Med Chem, 2016).
